Experimental data: ChEMBL document CHEMBL3286351, “Antibacterial evaluation of structurally amphipathic, membrane active small cationic peptidomimetics: synthesized by incorporating 3-amino benzoic acid as peptidomimetic element” (Eur J Med Chem, 2014)
Converted amounts (≈) assume the structure as drawn. The source made the active and inactive calls. The calls are words filed in the database; no cut-off is given here. Where a SMILES comes first, the peptide text is derived from it. [ ]: non-standard residue; d: D form. 3Abz = Nc1cccc(C(=O)O)c1; Orn = NCCC[CH](N)C(=O)O

Experiments:
[1] = Induction of hemolysis in human RBC assessed as hemoglobin release after 1 hr by microtiter plate reader analysis; assay type: cell-based, Erythrocyte
Outline: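 Freshly isolated human RBCs washed three times in PBS (35 mM phosphate, 150 mM NaCl, pH 7.2) and used as a 4% (v/v) suspension. Mixed 1:1 with twofold serial dilutions of compound, incubated 1 h at 37 °C without agitation, then centrifuged. Supernatant A540 read. PBS defined 0% and 1% Triton X-100 defined 100% lysis; HC50 and HC10 derived.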

Bacillus subtilis = assay: Antibacterial activity against Bacillus subtilis MTCC 2763 assessed as growth inhibition after 18 hrs by CLSI microdilution broth assay; assay type: functional; conditions: MTCC 2763, 18 h
alpha chymotrypsin = assay: Proteolytic stability assessed as alpha chymotrypsin (unknown origin)-mediated compound degradation by measuring compound remaining after 4 days by RP-HPLC analysis; assay type: ADME; conditions: human, read-out: Stability
Outline: (§1)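 Compound at 1 mg/mL in 0.1 M NH4HCO3 (pH 8.2) combined with trypsin or α-chymotrypsin solution (1 mg enzyme per 50 mL of the same buffer) at 37 °C. Aliquots taken over time and quenched with 10% formic acid. Remaining compound quantified by C18 RP-HPLC. An enzyme-free control was run for each test.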

HaCaT [2] = assay: Cytotoxicity against human HaCaT cells at 100 to 500 ug/ml after 24 hrs by LDH release assay; assay type: cell-based
Outline: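 HaCaT cells (DMEM with 10% FBS, 37 °C, 5% CO2) seeded for 24 h, then treated with varying concentrations for 24 h. LDH measured at 490 nm in both supernatant and trypsinized cell lysate with a non-radioactive kit. % release = supernatant/(supernatant + lysate) × 100. Two independent experiments in triplicate.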

Escherichia coli [3] = assay: Induction of membrane damage in Escherichia coli at 4 times MIC after 2 hrs by DAPI/propidium iodide staining based fluorescence microscopy; assay type: functional, organism-based
Outline: (§2)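 Stained with PI (5 µg/mL) for 15 min in the dark at 0 °C, washed, then DAPI (10 µg/mL) for 15 min in the dark at 0 °C. Untreated cells processed identically as controls. Imaged by fluorescence microscopy with a 60× oil objective.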

Staphylococcus aureus [4] = assay: Antibacterial activity against methicillin-resistant Staphylococcus aureus ATCC BAA-1720 assessed as growth inhibition treated for 16 days by two-fold dilution assay; assay type: functional, organism-based
Outline: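 Serial-passage resistance study. Start from the initial MIC by broth microdilution, then expose cells to doubling dilutions in triplicate wells. After each 18 h incubation, pool the wells with the highest concentration still showing visible growth and re-inoculate at about 2 × 10^6 CFU/mL.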

Escherichia coli [5] = assay: Bactericidal activity against Escherichia coli MTCC 723 assessed as number of bacteria at 4 times MIC measured within 30 mins by time kill assay (reference value: 10^6 CFU/ml); assay type: functional
Outline: (§3)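 Time-kill assay. […] Aliquots taken at fixed intervals were serially diluted and plated on Mueller-Hinton agar. CFU were counted after 24 h at 37 °C. Two independent experiments, each in triplicate.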

[6] = Selectivity ratio of HC50 for hemolysis in human RBC to MIC for Staphylococcus aureus
Lipid bilayer [7] = assay: Membrane permeabilization in bacterial membrane model consisting large unilamellar vesicle of dipalmitoylphosphatidylcholine:dipalmitoylphosphatidylglycerol at ratio of 7:3 assessed as calcein release at 5 ug/ml after 90 mins by fluorescence assay; assay type: cell membranes
Outline: (§4)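 LUVs of DPPC:DPPG 7:3 (w/w) loaded with 70 mM calcein (150 mM NaCl, 0.1 mM EDTA, pH 7.4). Made by freeze-thaw and extrusion through 100 nm filters; free dye removed on Sephadex G-50; diameter 110-130 nm. Diluted to 40 µM lipid and exposed to 5-15 µg/mL compound. Fluorescence read at ex 490/em 520 nm each minute for 20 min, then every 10 min. Triton X-100 defined 100% release.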

[8] = tested on: Staphylococcus epidermidis; assay: Antibacterial activity against methicillin-resistant Staphylococcus epidermidis ATCC 51625 assessed as growth inhibition after 18 hrs by CLSI microdilution broth assay; assay type: functional; conditions: ATCC 51625, 18 h
Outline: (§5)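 Modified CLSI broth microdilution in Mueller-Hinton broth. Wells held 90 µL of about 2 × 10^5 CFU/mL inoculum plus 10 µL of serially diluted peptidomimetic, range 0.7-100 µg/mL. Plates were incubated overnight with agitation at 37 °C and absorbance read at 600 nm after 18 h. Controls: inoculum without compound, and uninoculated broth. Run in triplicate.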

HaCaT [9] = assay: Cytotoxicity against human HaCaT cells assessed as decrease in cell viability after 24 hrs by MTT assay; assay type: cell-based
Outline: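 HaCaT keratinocytes grown as a monolayer in DMEM with 10% FBS and penicillin/streptomycin, 37 °C, 5% CO2. Seeded 24 h, then exposed to compound for 24 h. MTT (5 mg/mL stock in PBS) added for 4 h; formazan dissolved in isopropanol and read at 570 nm. Growth inhibition calculated relative to medium-only controls. Two independent experiments in triplicate.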

[10] = Proteolytic stability assessed as trypsin (unknown origin)-mediated compound degradation by measuring compound remaining after 4 days by RP-HPLC analysis; assay type: ADME; conditions: human, 96 h; outline: as §1
Staphylococcus aureus [11] = assay: Antibacterial activity against Staphylococcus aureus MTCC 3160 assessed as growth inhibition after 18 hrs by CLSI microdilution broth assay; assay type: functional; conditions: MTCC 3160, 18 h
Staphylococcus aureus [12] = assay: Antibacterial activity against methicillin-resistant Staphylococcus aureus ATCC BAA-1720 assessed as growth inhibition after 18 hrs by CLSI microdilution broth assay; assay type: functional; conditions: ATCC BAA-1720, 18 h; outline: as §5
Lipid bilayer [13] = assay: Membrane permeabilization in bacterial membrane model consisting large unilamellar vesicle of dipalmitoylphosphatidylcholine:dipalmitoylphosphatidylglycerol at ratio of 7:3 assessed as calcein release at 15 ug/ml after 90 mins by fluorescence assay; assay type: cell membranes; outline: as §4
Staphylococcus aureus [14] = assay: Antibacterial activity against Staphylococcus aureus MTCC 3160 assessed as growth inhibition treated for 16 days by two-fold dilution assay; assay type: functional, organism-based
[15] = Membrane permeabilization in mammalian membrane model consisting large unilamellar vesicle of dipalmitoylphosphatidylcholine:cholesterol at ratio of 10:1 assessed as calcein release at 15 ug/ml after 5 mins by fluorescence assay; assay type: cell membranes
Outline: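 LUVs of DPPC/cholesterol 10:1 (w/w) loaded with calcein, extruded through 100 nm filters, and cleared of free dye on Sephadex G-50. Diluted to 40 µM lipid in calcein-free buffer (150 mM NaCl, 0.1 mM EDTA). Calcein release read at ex 490/em 520 nm, normalized to Triton X-100 lysis.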

Pseudomonas aeruginosa = assay: Antibacterial activity against Pseudomonas aeruginosa MTCC 2295 assessed as growth inhibition after 18 hrs by CLSI microdilution broth assay; assay type: functional; conditions: MTCC 2295, 18 h
Staphylococcus aureus [16] = assay: Induction of membrane damage in Staphylococcus aureus at 4 times MIC after 2 hrs by DAPI/propidium iodide staining based fluorescence microscopy; assay type: functional, organism-based; outline: as §2
[17] = Retention time of the compound by HPLC analysis; assay type: physicochemical
Outline: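 Analytical RP-HPLC on a C18 column (5 µm, 4.6 × 250 mm) at room temperature. Run a linear gradient of 0.5-60% acetonitrile containing 0.05% TFA against water containing 0.05% TFA at 0.5 mL/min.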

Lipid bilayer [18] = assay: Membrane permeabilization in bacterial membrane model consisting large unilamellar vesicle of dipalmitoylphosphatidylcholine:dipalmitoylphosphatidylglycerol at ratio of 7:3 assessed as calcein release after 5 mins by fluorescence assay; assay type: cell membranes; outline: as §4
Escherichia coli [19] = assay: Antibacterial activity against Escherichia coli MTCC 723 assessed as growth inhibition after 18 hrs by CLSI microdilution broth assay; assay type: functional; conditions: MTCC 723, 18 h
[20] = Proteolytic stability assessed as alpha chymotrypsin (unknown origin)-mediated compound degradation after 24 hrs by RP-HPLC analysis; assay type: ADME; conditions: human; outline: as §1
Plasma = assay: Stability in human plasma assessed as compound degradation after 24 hrs by RP-HPLC analysis; assay type: ADME, cell-free; conditions: 24 h
Outline: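 Compound (1 mg/mL stock in water; 50 µL) added to 1 mL fresh heparinized human plasma and held at 37 °C. Samples taken at 30 min, 1, 2, 6, 12 and 24 h. Proteins precipitated with 95% ethanol, cooled at 4 °C for 15 min and centrifuged at 18,000 g. Supernatant analyzed by RP-HPLC with UV detection at 280 nm.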

Staphylococcus aureus [21] = assay: Bactericidal activity against Staphylococcus aureus MTCC 3160 assessed as number of bacteria at 4 times MIC measured within 30 mins by time kill assay (reference value: 10^6 CFU/ml); assay type: functional; outline: as §3

In the case of `NCCCC(NC(=O)C(Cc1c[nH]c2ccccc12)NC(=O)c1cccc(NC(=O)C(Cc2c[nH]c3ccccc23)NC(=O)C(CCCN)NC(=O)C(N)Cc2c[nH]c3ccccc23)c1)C(N)=O` (stereo unspecified) (H-W[Orn]W[3Abz]W[Orn]-NH2; configuration not given here), the HC10 ([1]; erythrocyte, 1 h) is reported as 100 µg/mL, the HC50 at 1 h ([1]; red blood cells) is reported as 390 µg/mL and the MIC (Bacillus subtilis) is reported as 25 µg/mL (≈ 27.1 µM). For the same compound, the remaining at 96 h (alpha chymotrypsin) was 70%, the Activity (HaCaT [2]) was “Toxic” and the Activity (Escherichia coli [3]) was “Active”. The inhibition (Staphylococcus aureus [4]) was “Active”, the CFU/ml (Escherichia coli [5]) was 1000 and the Selectivity ratio [6] was 62.4. The Activity (Lipid bilayer [7]) was 23%, the MIC [8] was 6.25 µg/mL (≈ 6.77 µM) and the Activity (HaCaT [9]) was “Dose-dependent effect”. For the same compound, the Stability [10] was “Stable”, the MIC (Staphylococcus aureus [11]) was 6.25 µg/mL (≈ 6.77 µM) and the MIC (Staphylococcus aureus [12]) was 5 µg/mL (≈ 5.42 µM). For the same compound, the Activity (Lipid bilayer [13]) was 48%, the inhibition (Staphylococcus aureus [14]) was “Active” and the Activity [15] was “inactive”. The MIC (Pseudomonas aeruginosa) was 15.5 µg/mL (≈ 16.8 µM), the Activity (Staphylococcus aureus [16]) was “Active” and the Retention_time [17] was 25.378 min. The Activity (Lipid bilayer [18]) was “Dose-dependent effect”, the MIC (Escherichia coli [19]) was 20 µg/mL (≈ 21.7 µM) and the Stability [20] was “Stable”. The Stability (Plasma) was “Stable” and the CFU/ml (Staphylococcus aureus [21]) was 1000.
